The text below walks through data of ChEMBL document CHEMBL5233289, “Synthesis of Quinoline and Dihydroquinoline Embelin Derivatives as Cardioprotective Agents” (J Nat Prod, 2023).

One data set relates to MCF7. Description: Antagonizing activity against doxorubicin-induced antitumor activity in human MCF7 cells assessed as cell viability at 20 uM incubated for 24 hrs in presence of doxorubicin by MTT assay. The settings on record: mcf7, 24 h. Format: toxicity, cell-based. Summed up:
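MCF-7 human breast cancer cells in DMEM with 10% FBS, 37 °C, 5% CO2. They were co-treated with compound (20 μM) plus DOX (1 μM) for 24 h. Viability was read by MTT: 1 h at 37 °C, formazan in DMSO, A540. Mean ± SD, n = 3.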
For orientation: Tetrazolium assays rely on reduction of a dye to a coloured formazan, in cell work by metabolically active cells.

The subject of data set [1] is H9c2. Put plainly: Cardioprotective activity against rat H9c2 cells assessed as reduction in doxorubicin-induced cardiotoxicity by measuring cell viability at 20 uM incubated for 24 hrs in presence of doxorubicin by MTT assay. Format: functional. A digest of the protocol: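 H9c2 rat cardiomyocytes in DMEM with 10% FBS, seeded for 24 h, then co-treated with compound (20 μM) and DOX (1 μM) for 24 h. MTT added for 1 h at 37 °C, formazan dissolved in DMSO, absorbance read at 540 nm. DOX alone served as positive control. Mean ± SD, n = 3.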

Data set [2] relates to H9c2. Description: Activation of Akt in rat H9c2 cells assessed as increase in Akt phosphorylation at 20 uM in presence of doxorubicin by immunoblot analysis. The data set is classed as cell-based. The settings on record: filed as activator. A digest of the protocol: (§1)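 H9c2 cell lysates after DOX (1 μM) alone or with derivative (20 μM) were run on SDS-PAGE and transferred to PVDF. Blots were probed for pAkt, Akt, pERK1/2, ERK1/2, Bax and Bcl-2, with β-actin as loading control. Detection used HRP secondary (2 h) and ECL, with densitometric quantification. Mean ± SD, n = 3.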
In general terms: In western blotting, separated proteins are transferred to a membrane and probed.

For data set [3], the system named is H9c2. Description: Antioxidant activity against rat H9c2 cells assessed as reduction in doxorubicin-induced oxidative stress by measuring reduction in intracellular ROS level at 20 uM incubated for 24 hrs by DCFH-DA staining based fluorometric analysis.
For data set [4], the target named is Mitogen-activated protein kinase 1 and 3 (ERK2 and ERK1) (Rattus norvegicus) (UniProt P63086+P21708). Put plainly: Inhibition of doxorubicin-induced ERK1/2 activation in rat H9c2 cells assessed as reduction in ERK1/2 phosphorylation at 20 uM in presence of doxorubicin by immunoblot analysis. The data set is classed as cell-based. A digest of the protocol: as §1
Mitogen-activated protein kinase 1 and 3 (ERK2 and ERK1) (Rattus norvegicus), sequence (P21708 whole entry, looked up): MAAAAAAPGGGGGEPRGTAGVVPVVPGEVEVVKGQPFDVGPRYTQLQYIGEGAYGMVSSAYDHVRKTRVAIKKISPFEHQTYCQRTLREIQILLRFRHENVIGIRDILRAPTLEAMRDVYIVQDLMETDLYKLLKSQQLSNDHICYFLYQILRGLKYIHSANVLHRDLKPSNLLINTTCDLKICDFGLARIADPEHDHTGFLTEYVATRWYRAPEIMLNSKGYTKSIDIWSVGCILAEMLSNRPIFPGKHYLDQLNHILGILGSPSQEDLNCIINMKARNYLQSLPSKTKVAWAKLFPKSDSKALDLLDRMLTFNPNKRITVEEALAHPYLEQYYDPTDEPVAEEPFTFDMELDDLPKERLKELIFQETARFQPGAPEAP
Mitogen-activated protein kinase 1 and 3 (ERK2 and ERK1) (Rattus norvegicus), sequence (P63086 whole entry, looked up): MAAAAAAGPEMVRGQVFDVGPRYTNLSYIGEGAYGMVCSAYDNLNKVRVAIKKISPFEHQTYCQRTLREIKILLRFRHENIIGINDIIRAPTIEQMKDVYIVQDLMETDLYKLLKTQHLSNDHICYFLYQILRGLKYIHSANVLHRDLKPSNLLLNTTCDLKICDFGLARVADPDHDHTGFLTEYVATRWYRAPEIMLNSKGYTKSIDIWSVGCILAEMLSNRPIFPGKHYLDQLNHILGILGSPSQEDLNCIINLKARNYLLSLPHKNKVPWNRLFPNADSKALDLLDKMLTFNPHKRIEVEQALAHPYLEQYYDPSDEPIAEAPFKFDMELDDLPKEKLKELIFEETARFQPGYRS

Data set [5] has as its system H9c2. Put plainly: Cardioprotective activity against doxorubicin-treated rat H9c2 cells assessed as decrease in Bax protein expression at 20 uM in presence of doxorubicin by immunoblot analysis. Format: functional, cell-based. A digest of the protocol:
as §1

Data set [6] relates to H9c2. Put plainly: Cardioprotective activity against doxorubicin-treated rat H9c2 cells assessed as increase in Bcl2 protein expression at 20 uM in presence of doxorubicin by immunoblot analysis. The data set is classed as functional, cell-based. Summed up:
as §1

For data set [7], the system named is H9c2. Put plainly: Induction of oxidative stress in rat H9c2 cells assessed as increase in intracellular ROS level at 20 uM incubated for 24 hrs by DCFH-DA staining based fluorometric analysis. Format: toxicity, cell-based. Conditions: h9c2, 24 h. A digest of the protocol:
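Intracellular ROS in H9c2 cells. Cells were treated with compound (20 μM) alone or with DOX (1 μM) over 24 h, with NAC (1 mM) as ROS inhibitor. They were then loaded with 10 μM DCFH-DA for 30 min at 37 °C in the dark. Fluorescence was read at 485/550 nm. Mean ± SD, n = 3.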

The subject of data set [8] is H9c2. Description: Antioxidant activity against rat H9c2 cells assessed as reduction in doxorubicin-induced oxidative stress by measuring reduction in intracellular ROS level at 1 mM incubated for 24 hrs by DCFH-DA staining based fluorometric analysis.
A short description of data set [9]: Cytotoxicity against mouse J774.A1 cells assessed as cell viability at 20 uM incubated for 24 hrs by MTT assay (reference value: 100%). Format: toxicity, cell-based. Conditions: read-out: Activity. Summed up: (§2)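 J774A.1 murine macrophages or H9c2 rat cardiomyocytes, grown in DMEM with 10% FBS and 1% pen/strep, were seeded for 24 h and then incubated with compound alone for 24 h. MTT reagent was added for 1 h at 37 °C, formazan dissolved in DMSO, absorbance at 540 nm. Results relative to untreated cells, mean ± SD, n = 3.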

Data set [10] is described as follows: Cytotoxicity against mouse J774.A1 cells assessed as cell viability at 10 uM incubated for 24 hrs by MTT assay (reference value: 100%). Format: toxicity, cell-based. Conditions: read-out: Activity. A digest of the protocol: as §2
Data set [11] in a line: Cytotoxicity against rat H9c2 cells assessed as cell viability at 20 uM incubated for 24 hrs by MTT assay (reference value: 100%). Format: toxicity, cell-based. Conditions: read-out: Activity. A digest of the protocol: as §2
Data set [12] is described as follows: Cytotoxicity against rat H9c2 cells assessed as cell viability at 10 uM incubated for 24 hrs by MTT assay (reference value: 100%). Format: toxicity, cell-based. Conditions: read-out: Activity. Summed up: as §2

Molecules are shown by their SMILES. Calls of active or inactive are those of the source. The calls are words filed in the database; no cut-off is given here.

Take `CCCCCCCCCCCC1=C(O)C(=O)c2c(nc3ccccc3c2-c2ccc(F)cc2)C1=O`: the Activity entry in the data set on MCF7 was “Toxic”; with H9c2 [1] it was 81.4%.

For `CCCCCCCCCCCC1=C(O)C(=O)c2c(nc3ccccc3c2-c2ccc([N+](=O)[O-])cc2)C1=O`, the outcome in the data set on H9c2 [2], in the data set on H9c2 [3], with H9c2 [5] and with H9c2 [6] was Active. The Activity entry in the data set with MCF7 and in the data set on H9c2 [7] was “Non-Toxic” in each case. In data set [4], the inhibition result is “Active”.

As for `CCCCCCCCCCCC1=C(O)C(=O)c2c(nc3ccccc3c2-c2ccc(Br)cc2)C1=O`, the outcome in the data set on H9c2 [2], with H9c2 [3], in the data set on H9c2 [5] and with H9c2 [6] was Active. In addition, the Activity result with MCF7 was “Non-Toxic”; with H9c2 [1], 83.4%; in the data set on H9c2 [7], “Non-Toxic”. Moreover, the inhibition result in [4] is “Active”.

`CC(=O)N[C@@H](CS)C(=O)O`: the result with H9c2 [8] was Active.

For the compound `CCCCCCCCCCCC1=C(O)C(=O)c2c(nc3ccc(Br)cc3c2-c2ccc([N+](=O)[O-])cc2)C1=O`, the result with H9c2 [2], with H9c2 [3], in the data set on H9c2 [5] and in the data set on H9c2 [6] was Active. Further, the figures for the Activity entry in the data set with MCF7, with H9c2 [1] and in the data set with H9c2 [7] were “Non-Toxic”, 91.2% and “Non-Toxic”, respectively. In addition, in data set [4], the inhibition result was “Active”.

In the case of `CCCCCCCCCCCC1=C(O)C(=O)C2=C(Nc3ccccc3C2c2ccc(C)c(C)c2)C1=O` (stereo not given), the outcome with H9c2 [2], in the data set on H9c2 [3], in the data set with H9c2 [5] and in the data set on H9c2 [6] was Active. In addition, the Activity entry with MCF7 and in the data set on H9c2 [7] was “Non-Toxic” throughout. For the same compound, the inhibition result in data set [4] is “Active”.

Turning to `CCCCCCCCCCCC1=C(O)C(=O)c2c(nc3ccc(OC)cc3c2-c2ccc([N+](=O)[O-])cc2)C1=O`, the outcome in the data set with H9c2 [2], in the data set on H9c2 [3], with H9c2 [5] and in the data set with H9c2 [6] was Active. Also, the viability at 24 h, 20 µM in [9] is 76.3%; in data set [11] it was 94.4%. The Activity result is given as “Non-Toxic” in the data set on MCF7, 84.3% with H9c2 [1] and “Non-Toxic” with H9c2 [7]. Also, the viability at 24 h, 10 µM in [10] stood at 81.9%; in data set [12], 99.2%. The inhibition result in [4] is “Active”.
